Reference: ChEMBL document CHEMBL2346534, “Design, synthesis and in vitro anti-proliferative activity of 4,6-quinazolinediamines as potent EGFR-TK inhibitors” (Eur J Med Chem, 2013)

Experiments:
Type in all cases: functional
BT-549 = experiment: Cytotoxicity against human BT549 cells after 48 hrs by SRB assay; conditions: BT-549, 48 h
In short: (§1)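 NCI 60-panel five-dose screen. Cells in RPMI 1640 with 5% FBS and 2 mM L-glutamine, plated at 5000–40,000 cells/well by doubling time, preincubated 24 h at 37 °C/5% CO2. Drug from DMSO stock added at 0.01, 0.1, 1, 10 and 100 µM, then 48 h. TCA fixation, SRB stain, absorbance at 515 nm, time-zero plates included. GI50 = 50% reduction in net protein increase versus control.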

786-0 = experiment: Cytotoxicity against human 786-0 cells after 48 hrs by SRB assay; conditions: 786-0, 48 h; in short: as §1
A498 = experiment: Cytotoxicity against human A498 cells after 48 hrs by SRB assay; conditions: A498, 48 h; in short: as §1
HCT-116 = experiment: Cytotoxicity against human HCT116 cells after 48 hrs by SRB assay; conditions: HCT-116, 48 h; in short: as §1
[1] = Cytotoxicity against human EKVX cells after 48 hrs by SRB assay; in short: as §1
SR = experiment: Cytotoxicity against human SR cells after 48 hrs by SRB assay
In short: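 NCI 60-panel five-dose screen. Cells in RPMI 1640 with 5% FBS and 2 mM L-glutamine are plated at 5000–40,000 cells/well by doubling time and preincubated 24 h at 37 °C in 5% CO2. Drug in DMSO is tested at 0.01, 0.1, 1, 10 and 100 μM for 48 h. Cells are TCA-fixed, stained with SRB and read at 515 nm. GI50 is the concentration giving 50% reduction in net protein increase relative to time-zero and control plates.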

[2] = read-out: LC50 (the source's name)

With `NC(=O)Nc1ccc2ncnc(Nc3ccc(Cl)cc3)c2c1` the GI50 (BT-549) was 18.2 µM, the TGI (BT-549) was 79.3 µM and the CC50 (BT-549; [2]) was > 100 µM. The GI50 (786-0) was 20.7 µM, the TGI (786-0) was 88.9 µM and the CC50 (786-0; [2]) was > 100 µM. The GI50 (A498) was 0.45 µM, the TGI (A498) was 13 µM and the CC50 (A498; [2]) was 64.8 µM. For the same compound, the GI50 (HCT-116) was 24.9 µM, the TGI (HCT-116) was > 100 µM and the CC50 (HCT-116; [2]) was > 100 µM. The GI50 [1] was 0.37 µM, the TGI [1] was 4.46 µM and the CC50 [1, 2] was > 100 µM. The GI50 (SR) was 19.1 µM, the TGI (SR) was 75.6 µM and the CC50 (SR; [2]) was > 100 µM.
